Only some compounds are listed: those with a hit (about 3% of all), similar ones and a draw of the others.
NPR1 activator: GC-A stimulated cGMP production enhancers – HEK293 GC-A cells, cGMP TR-FRET, EC30 ANP, primary screen; Atrial natriuretic peptide receptor 1 (Homo sapiens), P16066; 0% at EC30 ANP, 100% saturating ANP; activation, % at 10 µM; 370,000 tested, 0.14% active; AID 1671463, 2021; in the data active = activation above about 40%
GASC-1 inh: inhibitors of GASC-1 histone demethylase, primary screen, biochemical, fluorescence, DELFIA europium | Lysine-specific demethylase 4C (Homo sapiens), Q9H3R0 | GST-JMJD2C(1-420) H3K9me3 demethylation | inhibition, % at 2.35 µM | 330,000 tested, 0.069% active | AID 2099, 2009;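 active = more than half of a compound's replicate wells show inhibition beyond 50%, single wells judged on their own value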;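 note: signal counts dimethyl H3K9 product captured on neutravidin plate; 0% = median of DMSO wells and 100% = 0.3 times that DMSO median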
GRIN3A LBD mod: binders of NR3A ligand-binding domain, primary screen, biophysical, differential scanning fluorimetry, uHTS; NR3A LBD differential scanning fluorimetry, Tm shift; 0% = protein alone, 100% = glycine-bound protein; Tm shift relative to glycine control, % at 25 µM; 340,000 tested, 2.5% active;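 active = melting temperature shift of at least 10% of the positive control shift, at one fixed dose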
NPR2 activator: human GC-B receptor activators, primary screen, HEK293 GC-B cells, cGMP TR-FRET, EC30 CNP | Atrial natriuretic peptide receptor 2 (Homo sapiens), P20594 | 370,000 tested, 0.11% active | activation, % at 10 µM | 0% at EC30 CNP, 100% saturating CNP;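 active = activation at 10 µM reaching about 35% in either raw or pattern-adjusted values, limit read from the data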
Target sequence (P20594 whole entry, looked up): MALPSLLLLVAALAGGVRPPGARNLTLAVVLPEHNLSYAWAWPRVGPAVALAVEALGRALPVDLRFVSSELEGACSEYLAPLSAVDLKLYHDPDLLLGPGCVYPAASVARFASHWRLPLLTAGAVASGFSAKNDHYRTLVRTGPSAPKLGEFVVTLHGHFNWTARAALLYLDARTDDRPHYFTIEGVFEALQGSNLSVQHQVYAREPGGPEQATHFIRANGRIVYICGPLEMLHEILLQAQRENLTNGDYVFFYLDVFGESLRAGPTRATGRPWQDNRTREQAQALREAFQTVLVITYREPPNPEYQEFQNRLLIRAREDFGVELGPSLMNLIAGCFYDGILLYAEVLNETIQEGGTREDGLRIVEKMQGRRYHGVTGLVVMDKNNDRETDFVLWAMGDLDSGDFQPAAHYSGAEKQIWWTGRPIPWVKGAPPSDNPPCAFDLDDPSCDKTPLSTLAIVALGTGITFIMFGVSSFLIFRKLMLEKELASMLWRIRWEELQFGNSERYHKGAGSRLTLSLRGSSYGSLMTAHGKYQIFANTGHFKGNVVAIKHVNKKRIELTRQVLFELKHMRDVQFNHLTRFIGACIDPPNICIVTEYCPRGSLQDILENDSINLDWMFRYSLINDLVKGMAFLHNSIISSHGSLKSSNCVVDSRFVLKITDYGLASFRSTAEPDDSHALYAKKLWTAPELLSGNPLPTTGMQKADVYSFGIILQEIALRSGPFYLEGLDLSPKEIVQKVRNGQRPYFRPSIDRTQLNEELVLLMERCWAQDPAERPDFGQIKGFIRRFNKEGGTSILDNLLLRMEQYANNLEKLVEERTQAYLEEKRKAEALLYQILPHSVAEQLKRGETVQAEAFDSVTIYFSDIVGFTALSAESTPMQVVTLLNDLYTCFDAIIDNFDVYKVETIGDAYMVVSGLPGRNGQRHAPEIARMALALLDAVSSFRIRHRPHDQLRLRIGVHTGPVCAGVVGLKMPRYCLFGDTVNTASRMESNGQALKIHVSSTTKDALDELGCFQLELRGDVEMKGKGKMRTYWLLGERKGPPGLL
Hep lipid drop: inhibitors of hepatocyte lipid droplet formation, primary screen, imaging, high-throughput imaging, BODIPY stain; 240,000 tested, 0.4% active; AML12 mouse hepatocytes, oleate lipid droplets; inhibition, % at 6.5 µM;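 active = lipid droplet intensity inhibited by at least 50%, with more than 500 cells counted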
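Assay system: AML12 hepatocytes (mouse) / Also added: 100 µM oleic acid challenge / Times: overnight treatment with compound plus oleate / Detection: high-content imaging of BODIPY-stained droplets and DAPI nuclei / Evaluation: % inhibition of lipid droplet signal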
aDG glyco act: activators of alpha-DG glycosylation, primary screen, uHTS, Pro5-aDG cells, AlphaScreen; alpha-DG glycosylation AlphaScreen (IIH6); 0% Pro5, 100% B10-LARGE cell signal; activation, % at 10 µM; 360,000 tested, 0.22% active;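 active = activation of at least 8% versus controls, or a plate z-score of at least 8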;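 note: Pro5 are CHO cells carrying HIG-tagged alpha-DG that lacks glycosylation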
The depositor's hits bear a star; · = not tested or not shown.

SMILES | NPR1 activator | GASC-1 inh | GRIN3A LBD mod | NPR2 activator | Hep lipid drop | aDG glyco act
CNC(=S)NCCc1ccc(OC)c(OC)c1 | -0.4 | -2.7 | -0.3 | 5.1 | · | -0.2
O=C1OCCN1C(=O)[C@H]1[C@H](c2ccc([N+](=O)[O-])cc2)C(c2ccccc2)=NN1c1ccc(Br)cc1 | -2.6 | · | 8.6 | 1.0 | · | -0.2
CCCCN1CC(=O)N2[C@H]3c4ccccc4OC[C@@H]3[C@H](C(=O)OCC)[C@]2(C)C1=O | -2.9 | -0.3 | 1.6 | 5.0 | · | -0.1
Cc1ccc(Nc2nc(-c3cccnc3)cs2)cc1C | -12.8 | -27.5 | -3.3 | -1.1 | -13.3 | 0.5
CC(COc1ccc(C#N)cc1F)CN1CCC(C(O)(c2ccccc2)c2ccccc2)CC1 (stereo not drawn) | -24.2 | · | · | -18.0 | · | ·
N#C/C(=C\c1cccs1)c1nc2ccccc2[nH]1 | 3.5 | -8.0 | 22.1* | 2.0 | -17.2 | 0.3
COc1ccccc1-c1cc(C(F)(F)F)nc(S(=O)(=O)CCCC(=O)N2CCOCC2)n1 | 70.3* | 13.3 | -0.6 | 4.2 | 0.8 | -0.7
CSCCC(NC(=O)c1ccc(C)o1)C(=O)O (stereo not drawn) | 2.2 | 2.2 | 15.5* | 6.0 | · | 0.1
Cc1nc2c(OCCC3CCCCC3)cccn2c1N(C)C(=O)CCC1CCCC1 | -2.6 | · | · | 2.1 | · | 0.5
Cc1ccc(Cc2c(-c3ccc(Cl)cc3)nc3cc(C)ccn23)cc1 | 35.9 | · | · | 48.0* | · | -0.1
O=C(Nc1nc(-c2cccs2)cs1)c1ccc([N+](=O)[O-])o1 | -1.3 | 3.6 | -5.0 | -12.8 | · | 1.1
CN(C)Cc1c(C(=O)N/N=C/c2ccc(OCc3ccc(F)cc3)cc2)nnn1-c1nonc1N | 0.8 | 9.8 | 7.4 | 4.3 | 5.3 | 0.2
COc1ccc(CN2C[C@H]3CCCN3c3cc(Br)ccc3S2(=O)=O)cc1 | · | · | 18.1* | · | · | 0.0
Cc1cccc(C(O)c2ncc(-c3ccccc3F)[nH]2)c1C (stereo not drawn) | -1.5 | · | · | -2.0 | · | -0.3
O=C(Cc1cc(=O)[nH][nH]1)N/N=C/c1ccccc1C(F)(F)F | 1.7 | · | · | 2.3 | · | ·
CCOC(=O)/C(=N\Nc1ccccc1[N+](=O)[O-])c1csc(N)n1 | -51.3 | -1.3 | -2.3 | -18.3 | -0.9 | -0.2
Cc1cccc(S(=O)(=O)c2c(N)n(/N=C/c3cccnc3)c3nc4ccccc4nc23)c1 | 0.4 | -7.7 | 44.7* | -4.6 | · | -0.4
COc1ccc(COc2ccc3c(C)cc(=O)oc3c2)cc1 | 7.8 | 11.0 | 3.5 | 0.9 | -17.6 | 0.1
O=C1CC(N(CCc2ccccc2)C(=S)Nc2cc(Cl)ccc2Cl)C(=O)N1c1c(Cl)cccc1Cl (stereo not drawn) | -9.3 | -2.0 | 16.2* | 5.9 | · | 1.6
O=C(Nc1ccc(Oc2ccc(Cl)cc2)c(Cl)c1)c1cc(I)cc(I)c1O | 13.6 | 11.0 | 31.1* | 19.7 | 4.7 | 0.9
Cc1ccc(C(=O)N/N=C\c2ccc(-c3ccc(Cl)c(Cl)c3)o2)cn1 | -7.6 | -4.0 | 11.8* | -4.5 | -5.1 | -0.1
S=C(NCc1ccc2c(c1)OCO2)Nc1ccc(-c2nc3ccccc3[nH]2)cc1 | -1.3 | 2.0 | 26.4* | 4.7 | 27.4 | 1.5
COc1ccc(OC)c(NC(=O)c2ccccc2SC)c1 | -1.1 | -0.3 | 0.5 | -1.4 | -0.8 | -0.2
CC(C)=CCCC1(C)C=Cc2c(c(C)cc3c2[nH]c2cc(O)ccc23)O1 (stereo not drawn) | -5.3 | -10.9 | 18.6* | -6.1 | 2.5 | 0.4
S=C(NCc1ccc(Cl)cc1)Nc1ccc(Cl)cc1Cl | 9.8 | 0.3 | 1.5 | -1.2 | -11.9 | -0.1
SMILES | NPR1 activator | GASC-1 inh | GRIN3A LBD mod | NPR2 activator | Hep lipid drop | aDG glyco act
CN(C)Cc1c(C(=O)N/N=C/c2cccc(OCc3c(F)cccc3Cl)c2)nnn1-c1nonc1N | 4.5 | -20.3 | 23.6* | 1.8 | -2.4 | 1.8
CCn1c(C)cc(C(=O)CN2C(=O)c3ccccc3S2(=O)=O)c1C | 0.3 | -5.9 | 0.5 | 8.7 | · | -0.1
O=C(Nc1ccccc1C(=O)O)c1ccc(NC(=O)c2ccc(Br)o2)cc1 | 0.8 | -12.3 | 12.9* | 3.7 | 1.8 | 0.0
CN(C)C(=O)c1ccc(-n2cnc3ccccc3c2=O)cc1 | -3.5 | -32.6 | 0.1 | -1.2 | 5.3 | 0.4
O=C(Cn1cc(/C=N/NC(=O)c2ccccc2Br)c2ccccc21)Nc1ccc(F)cc1 | 3.2 | 0.7 | 10.0* | 2.1 | -1.4 | 1.7
O=C(Nc1nc(-c2ccccc2)c(C(=O)c2ccccc2)s1)c1ccc(S(=O)(=O)N2CCCC2)cc1 | 0.5 | 5.2 | 14.4* | 5.1 | -18.5 | 0.1
CC1=NN(C(N)=S)C(=O)C1N=Nc1ccc(C)c(Br)c1 (stereo not drawn) | 0.1 | -6.5 | 12.2* | -0.1 | · | -0.1
CCc1ccc(OCC(=O)NC(NC(=S)Nc2ccccc2C)C(Cl)(Cl)Cl)cc1 (stereo not drawn) | -25.3 | 6.7 | 15.3* | -3.3 | 0.6 | 1.2
CCc1ccc(OCC(=O)NC(NC(=S)Nc2ccccc2)C(Cl)(Cl)Cl)cc1 (stereo not drawn) | -16.0 | 13.2 | 23.0* | 1.8 | -7.5 | 3.7
Cc1ccc(C(=O)NCc2ccccn2)cc1S(=O)(=O)N1CCOCC1 | 0.6 | 21.5 | 1.7 | 6.9 | · | 0.3
Cc1nc(Nc2ccc(Cl)cc2Cl)sc1C(=O)Nc1ccccc1 | -1.7 | 10.9 | 43.0* | -3.7 | -1.5 | 1.4
Cn1cc([N+](=O)[O-])c(C(=O)Nc2cc(Oc3ccccc3)cc([N+](=O)[O-])c2)n1 | 0.0 | 8.9 | 9.0 | 2.7 | -3.7 | -0.1
Cc1ccc(C(=O)CC2(O)C(=O)N(Cc3ccccc3)c3ccccc32)o1 (stereo not drawn) | 10.5 | 27.0 | -0.1 | 4.9 | -10.1 | 1.6
Clc1cccc(Nc2nc(-c3cccnc3)cs2)c1 | 11.9 | 5.0 | 26.7* | 10.1 | -34.4 | 0.8
CCOc1ccc2nc(SCC(=O)Nc3ccc4c(c3)OCO4)sc2c1 | 1.6 | 0.9 | 19.1* | -0.4 | 10.4 | 0.1
Cc1cccc(NS(=O)(=O)c2cccc3nsnc23)c1 | -6.3 | 55.9* | -0.5 | 0.7 | · | -0.3
CCCC(=O)Oc1ccc(C2NC(=O)c3ccccc3O2)cc1OC (stereo not drawn) | -8.7 | 2.2 | 1.4 | -2.6 | 5.6 | 0.1
OC(c1ccccc1)(c1ccccc1)C1CCN(CCCOc2ccc(-c3cncnc3)cc2)CC1 | -17.8 | · | · | -30.6 | · | ·
CN(C)C(=O)c1cccc(-c2cccc(-c3nc(C(=O)NCc4ccccc4)cc4c3[C@H](CCO)N(S(=O)C(C)(C)C)C4)c2)c1 (stereo partly drawn) | 0.9 | · | · | -1.1 | · | 0.1
Nn1c(SCc2ccc([N+](=O)[O-])cc2)nnc1-c1cc(-c2ccccc2)n[nH]1 | -3.4 | · | · | -6.6 | · | ·
COC(=O)c1ccccc1NC(=O)COC(=O)/C=C/c1cccs1 | -9.1 | 3.0 | 11.0* | -1.6 | · | 0.4
Cn1c(=O)c2c(nc(N/N=C3\CCCc4ccccc43)n2Cc2ccc(F)cc2)n(C)c1=O | 33.9 | -7.3 | 0.4 | 49.6* | 3.5 | 0.5

Assay outcomes (PubChem BioAssay)
